One data set concerns ACSS1 in BT474 cells. Description: 13C2-acetate labeling of citrate in BT474 cells. Format: cell-based, human. In short, it runs like this: (§1)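 Cells grown 24 h in serum-like modified Eagle's medium (SMEM) with 0.1 mM uniformly labeled 13C2-acetate. Conditions were normoxia with 10% dialyzed FBS (N10) or 1% O2 hypoxia with 1% dialyzed FBS (H1). Vehicle or test compound present. Cells washed in ice-cold PBS and extracted with methanol/acetonitrile/water (5:3:2) at 4°C for 5 min. Cleared extracts analysed by HILIC LC-MS on a Q Exactive HF-X.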

For data set [1], the system named is Brpkp110 cells. In words: 13C6-glucose dependent palmitate synthesis in Brpkp110 cells. Format: cell-based, mouse. Particulars: Brpkp110, normoxia, 10% dialyzed FBS. An outline of the steps: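 Cells grown 4 h under normoxia in SMEM with 10% dialyzed FBS and 5.5 mM uniformly labeled 13C6-glucose. Lipids extracted with methanol/chloroform/PBS and saponified in 0.3 M KOH in 90% methanol at 70°C for 1 h. Fatty acids recovered into hexane and palmitate labeling measured by C18 reverse-phase LC-MS.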

For data set [2], the system named is Brpkp110 cells. In words: 13C2-acetate labeling of palmitate in Brpkp110 cells. Format: cell-based, mouse. To be noted: Brpkp110, N10 and H1, 24 hr, 100 μM 13C2-acetate. An outline of the steps:
(§2)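 Cells labeled 24 h with 100 μM 13C2-acetate in SMEM under N10 (normoxia, 10% dialyzed FBS) or H1 (1% O2, 1% dialyzed FBS). Vehicle or test compound present; for BT474 in H1, a 10-fold dilution series. Lipids extracted with methanol/chloroform/PBS, saponified in 0.3 M KOH/90% methanol at 70°C for 1 h, then hexane-extracted. Palmitate labeling read by C18 reverse-phase LC-MS. n = 3, mean ± S.D.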

The subject of a further data set is WHIM12 tumors. In words: WHIM12 PDX tumor growth. Format: in vivo, mouse. Particulars: WHIM12 (ACSS2 low), 100 mpk daily PO. In short, it runs like this:
(§3)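 Female NSG mice, 5–6 weeks old, received subcutaneous PBS:Matrigel grafts: BT474 at 1×10^6 (with a 60-day 17β-estradiol pellet at the neck), MDA-MB-468 at 5×10^6, or WHIM12 PDX cells at 2×10^6. Once tumors established, mice were randomized to daily IP or oral gavage. Arms: vehicle (10% DMSO, 20% solutol, 70% water with 0.5% Tween20) or 100 mg/kg test compound. Calipers thrice weekly; volume (L × W²)/2.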

For data set [3], the system named is BT474, MDA-MB-468, and WHIM12 tumors. Description: Heavy acetate stable isotope tracing in tumors. Format: in vivo, mouse. An outline of the steps:
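Tumor-bearing mice received 2% D3- or 13C2-acetate in drinking water for two days, plus a 2 g/kg IP heavy-acetate bolus 90 min before sacrifice. Tumors excised under anesthesia and flash-frozen. Extraction at 40 mg/mL in methanol/acetonitrile/water (5:3:2) by bead homogenization, cleared twice. Citrate labeling analysed by HILIC LC-MS.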

The nature of data set [4]: Human liver microsomal stability. Particulars: 0.5 μM compound, 0.5 mg/mL microsomes; compared with VY-3-249. The class given is in vitro ADME. In short, it runs like this: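 Incubations: 0.5 μM compound, 0.5 mg/mL liver microsomes, NADPH-regenerating system, potassium phosphate pH 7.4. Timed aliquots quenched in acetonitrile with internal standard; no-cofactor controls run. LC-MS/MS analyte/internal-standard peak-area ratios. Elimination constant fitted by nonlinear regression; t1/2 from k = 0.693/t1/2. CLint scaled with 48 (mouse) or 39.7 (human) mg protein/g liver. n = 1.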
(Microsomes from liver hold many membrane-bound enzymes, among them those of drug oxidation.)

For another data set, the system named is Brpkp110 tumors. In words: Brpkp110 tumor growth in NSG mice. The class given is in vivo, mouse. In short, it runs like this:
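Brpkp110 cells (5×10^5 in PBS:Matrigel) implanted subcutaneously in 5–6-week-old female NSG mice, then randomized. Daily dosing: vehicle (10% DMSO, 20% solutol, 70% water with 0.5% Tween20) or 100 mg/kg test compound. Volume (L × W²)/2 from calipers thrice weekly. Resected tumors: formalin-fixed, paraffin-embedded, citrate steam retrieval, H2O2 block, Ki67 antibody, DAB with hematoxylin counterstain.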

In a further data set the target is T1, recombinant human ACSS3 (Homo sapiens, UniProt Q9H6R3).
T1 sequence (Q9H6R3 30-686): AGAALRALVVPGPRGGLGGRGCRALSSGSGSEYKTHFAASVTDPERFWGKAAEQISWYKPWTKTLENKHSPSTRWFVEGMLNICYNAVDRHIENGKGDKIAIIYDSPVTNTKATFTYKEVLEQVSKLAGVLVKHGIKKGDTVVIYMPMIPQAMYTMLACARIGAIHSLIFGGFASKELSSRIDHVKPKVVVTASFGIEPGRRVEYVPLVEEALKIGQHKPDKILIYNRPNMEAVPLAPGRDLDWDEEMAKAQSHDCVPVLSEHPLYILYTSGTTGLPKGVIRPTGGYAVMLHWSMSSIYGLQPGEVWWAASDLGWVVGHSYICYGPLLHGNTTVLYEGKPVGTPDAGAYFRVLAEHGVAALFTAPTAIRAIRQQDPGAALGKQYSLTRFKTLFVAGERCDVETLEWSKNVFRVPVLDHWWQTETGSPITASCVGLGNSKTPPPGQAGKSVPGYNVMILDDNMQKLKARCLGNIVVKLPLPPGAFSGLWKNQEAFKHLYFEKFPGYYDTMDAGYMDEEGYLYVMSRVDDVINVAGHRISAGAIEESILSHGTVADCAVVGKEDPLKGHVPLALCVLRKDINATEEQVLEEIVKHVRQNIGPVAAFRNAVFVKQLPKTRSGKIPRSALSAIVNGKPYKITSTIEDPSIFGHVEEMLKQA
Description: TranScreener AMP biochemical assay of ACSS3 activity. To be noted: regardless of the substrate (acetate or propionate). In short, it runs like this: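 Test compound was serially diluted in DMSO and added to ACSS1 (2 nM) or ACSS3 (25 nM). Acetate reaction: HEPES pH 7.4 buffer with 140 mM NaCl; final 5 mM acetate, 50 μM ATP, 5 μM CoA. Propionate reaction: HEPES/KCl/CHAPS buffer; final 5 mM propionate, 10 μM ATP, 100 μM CoA. Incubation 120 min, then AMP detected by terbium-antibody/tracer TR-FRET after 30 min. Percent inhibition was set against no-enzyme and DMSO controls.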

In a further data set the test system is BT474 tumors. In words: BT474 tumor xenograft growth. The class given is in vivo, mouse. Particulars: BT474, 100 mpk daily IP. An outline of the steps:
as §3

For data set [5], the system named is cytosolic AcCoA metabolism (UDP-GlcNAc). In words: 13C2-acetate labeling of UDP-GlcNAc in cells. The class given is cell-based. An outline of the steps: as §1
The next data set has as its system MDA-MB-468 tumors. In words: MDA-MB-468 tumor xenograft growth. The class given is in vivo, mouse. Particulars: MDA-MB-468 (ACSS2 high), 100 mpk daily PO. In short, it runs like this: as §3
The next data set deals with A7C11 cells. In words: 13C2-acetate labeling of palmitate in A7C11 cells. The class given is cell-based, mouse. To be noted: A7C11, N10 and H1, 24 hr, 100 μM 13C2-acetate. An outline of the steps:
as §2

As to `CCn1c(C(O)(c2ccccc2)c2ccccc2)nc2ccc(C(=O)NC[C@@H](C)O)cc21` [VY-3-135, (R)-1-ethyl-2-(hydroxydiphenylmethyl)-N-(2-hydroxypropyl)-1H-benzo[d]imidazole-6-carboxamide], in the data set on ACSS1 in BT474 cells (BT474, H1 conditions, 24 hr), the “13C2-acetate labeling of citrate” value is “did not decrease”. In the data set with ACSS1 in BT474 cells (BT474, hypoxia and low serum stressed cells), the “M+2 citrate (acetate contribution to the TCA cycle)” value is “increased M+2 citrate”. Further, the “13C6-glucose dependent palmitate synthesis” value in the data set on Brpkp110 cells [1] was “did not affect”. Also, the “acetate dependent labeling of palmitate by 13C2-acetate” value in the data set with Brpkp110 cells [2] and in the data set with A7C11 cells was “efficiently blocked” throughout. Moreover, the tumor growth result is reported as “mostly ineffective” with WHIM12 tumors; “marked inhibition” in the data set on Brpkp110 tumors (Brpkp110 (ACSS2 high), 100 mpk daily IP); “completely abrogated tumor growth” in the data set with BT474 tumors (two weeks of treatment); “repressed” in the data set with MDA-MB-468 tumors. The “D3-acetate labeling of citrate in MDA-MB-468 tumors” value in data set [3] (MDA-MB-468 tumors) is recorded as “increase in D3-acetate labeling of citrate”. The “D3-acetate or 13C2-acetate labeling of citrate in tumors” value in [3] (readout of ACSS1) was “did not observe any inhibitory effect”. Besides, the “stability in human liver microsomal assay” value in [4] was “superior stability”. For the same molecule, the “Ki67 staining of tumors (proliferation)” value with Brpkp110 tumors (Brpkp110 tumors) was “less proliferative”. The “inhibitory activity towards ACSS3” value on recombinant human ACSS3 is reported as “neither VY-3-249 nor VY-3-135 displayed any inhibitory activity”. Further, the “tumor regression by the end of the regimen” value in the data set with BT474 tumors (n = 5 mice per group) is given as “two of the tumors in VY-3-135 treated group were not palpable by the end of the regimen, with one tumor fully regressing”. In addition, the “incorporation of 13C2-acetate into UDP-GlcNAc” value in [5] is recorded as “blocked incorporation”.

The values are drawn from publication PMC8026699 (Cancer research, 2021).
